Measurements collected from several papers.
Protocols differ between the studies behind these lines.
Target: Dual specificity protein kinase CLK2 (CLK2, Homo sapiens, UniProt P49760)

| Compound | effect on | mode | method | tested at | measurement | result |
| --- | --- | --- | --- | --- | --- | --- |
| CC/C(=N\NC(=O)NCc1cccc(O)c1)c1ccc(O)c(C)c1O | enzyme activity | inhibitor |  | 0.1 µM | inhibition | 1.6% |
| CN(C)C1CCN(CC#Cc2nn(C3CCCC3)c3nc(NCc4ccccc4)ncc23)C1 (stereo not drawn) | enzyme activity | inhibitor | FRET | 1 µM | inhibition | 11% |
| FC(F)(F)Oc1cccc(-c2cnc3ccc(-c4ccncc4)nn23)c1 | enzyme activity | inhibitor | radiometric | 5 µM | activity vs control | 0.623% |
| Cn1c2c(c3ccc(Cl)c(Cl)c31)C(C#N)C(C)(C)NC2=O (stereo not drawn) | thermal stability |  | DSF | 10 µM | ΔTm | 3.2 °C |
| COc1cc(Cl)c(C(=O)N[C@@H](CN[C@H]2CC[C@@H](N)CC2)Cc2ccc(C#N)cc2)cc1-c1ccc(CN[C@H](C)c2ccc(C)cc2)o1 | enzyme activity | inhibitor |  | 1 µM | remaining activity | 92% |
| Cc1sc(C(=O)NC2COC2)cc1-n1cc(NC(=O)Nc2c(F)cccc2Cl)cn1 | enzyme activity | inhibitor |  | 10 µM | remaining activity | 100% |
| CN([C@@H]1CCc2c(CC(=O)O)c3cc(S(C)(=O)=O)ccc3n2C1)S(=O)(=O)c1ccc(F)cc1 | cell-free assay |  | competition with immobilised ligand | 1 µM | remaining binding | 100% |
| CCCCNc1ncc2c(-c3ccc(F)cc3)nn(C[C@H]3CC[C@H](N)CC3)c2n1 | target engagement in cells | inhibitor | chemoproteomics | 20 mM | inhibition | 46.4% |
| CCCS(=O)(=O)Nc1ccc(F)c(C(=O)c2c[nH]c3ncc(-c4ccc(Cl)cc4)cc23)c1F | enzyme activity | inhibitor |  | 1 µM | inhibition | < 10% |
| COc1cc(-c2cn(C3CCc4c(F)cccc4N(CC(F)(F)F)C3=O)nn2)ccc1-n1cnc(C)c1 (stereo not drawn) | cell-free assay |  | competition with immobilised ligand | 1 µM | remaining binding | 100% |
| Cc1ccc(C(=O)Nc2ccc(CN3CCN(C)CC3)c(C(F)(F)F)c2)cc1C#Cc1cnc2cccnn12 | enzyme activity | inhibitor |  | 23.5 nM | remaining activity | 94% |
| CCC1(CC)NC(=O)c2c(c3ccc(Cl)c(Cl)c3n2C)C1C#N (stereo not drawn) | thermal stability |  | DSF | 10 µM | ΔTm | 1.3 °C |
| COc1cc2ncnc(Nc3ccc(Oc4ccccc4)cc3C)c2cc1OC | enzyme activity | inhibitor |  | 1 µM | inhibition | 0% |
| FC(F)c1nc2ccccc2n1-c1nc(N2CCOCC2)nc(N2CCOCC2)n1 | enzyme activity | inhibitor |  | 10 µM | remaining activity | 85% |
| C#Cc1cccc(Nc2ncnc3cc(OCCOC)c(OCCOC)cc23)c1 | cell-free assay |  |  | 0.5 µM | remaining signal | 93.4% |
| CC(C1CC1)n1cnc2c(NCc3cccc(C(F)(F)F)c3)nc(NCCN(C)C)nc21 (stereo not drawn) | enzyme activity | inhibitor |  | 5 µM | inhibition | > 50% |
| CCCOc1ccc(OC)c(F)c1C(=O)c1ccc(C(=O)N[C@@H]2CNC[C@H]2NC(=O)c2ccc3[nH]ncc3c2)cc1 | enzyme activity | inhibitor |  | 10 µM | remaining activity | 36% |
| COc1ccc2cc(OCC3(C(=O)O)CN(C(=O)c4ccc(F)cc4)C3)ccc2c1 | cell-free assay |  | competition with immobilised ligand | 1 µM | remaining binding | 100% |

| Compound | effect on | mode | method | tested at | measurement | result |
| --- | --- | --- | --- | --- | --- | --- |
| Cc1ccc(NC(=O)c2ccc(CN3CCN(C)CC3)cc2)cc1Nc1nc(-c2cccnc2)cs1 | cell-free assay |  |  | 0.5 µM | remaining signal | 86% |
| Cn1c2c(c3ccc(Cl)c(Cl)c31)C(C#N)C1(CCCC1)NC2=O (stereo not drawn) | thermal stability |  | DSF | 10 µM | ΔTm | 1.7 °C |
| O=S(=O)(NC1CCC(c2cc(F)ccc2F)(S(=O)(=O)c2ccc(Cl)cc2)CC1)C(F)(F)F (stereo not drawn) | cell-free assay |  | competition with immobilised ligand | 1 µM | remaining binding | 100% |
| Cn1c2c(c3ccc(Cl)c(Cl)c31)C(C#N)C1(CCN(C(=O)OC(C)(C)C)CC1)NC2=O (racemic) | thermal stability |  | DSF | 10 µM | ΔTm | -0.3 °C |
| CS(=O)(=O)NCC[C@H](NC(=O)c1cncc2c1cnn2-c1ccc(F)cc1)c1ccnc(S(C)(=O)=O)c1 | cell-free assay |  | competition with immobilised ligand | 1 µM | remaining binding | 100% |
| Nc1ncnc2occ(-c3ccc(NC(=O)Nc4cc(C(F)(F)F)ccc4F)cc3)c12 | cell-free assay | inhibitor |  | 20 µM | remaining signal | 23% |
| CCN(CC)c1ccc(C2=NNC(=O)CC2C)cc1[N+](=O)[O-] (stereo not drawn) | enzyme activity | inhibitor |  | 10 µM | remaining activity | 96% |
| Cn1cncc1C1=CN(c2ncnc3[nH]cnc23)CCS1 | enzyme activity | inhibitor | radiometric | 2 µM | inhibition | 97.8% |
| CCCOc1ccc([C@H]2[C@H](C(=O)O)[C@@H](c3ccc4c(c3)OCO4)CN2CC(=O)Nc2c(CC)cccc2CC)cc1 | cell-free assay |  | competition with immobilised ligand | 1 µM | remaining binding | 91% |
| COc1cc(Nc2cnc(C#N)c(O[C@H](C)CN(C)C)n2)ncc1-c1cnn(C)c1 | enzyme activity | inhibitor | radiometric | 10 µM | remaining activity | 50% |
| COCCOc1nc(-c2ccc(Cl)nc2)nc2c1CN(C(=O)c1ncn3ccccc13)CC2 | cell-free assay |  | competition with immobilised ligand | 0.1 µM | remaining binding | 100% |
| Cn1cnc(Br)c1C1=CN(c2ncnc3[nH]cnc23)CCS1 | enzyme activity | inhibitor | radiometric | 2 µM | inhibition | 97.2% |
| CC(C)(C)c1nc(-c2cccc(NS(=O)(=O)c3c(F)cccc3F)c2F)c(-c2ccnc(N)n2)s1 | enzyme activity | inhibitor | radiometric | 1 µM | remaining activity | 98% |
| O=C(NCc1ncc(C(F)(F)F)cc1Cl)c1ccc2c(c1)C1(CCS(=O)(=O)CC1)[C@@H](C1CC1)N2S(=O)(=O)c1ccc(F)cc1 | cell-free assay |  | competition with immobilised ligand | 1 µM | remaining binding | 82% |
| CS(=O)(=O)CCNCc1ccc(-c2ccc3ncnc(Nc4ccc(OCc5cccc(F)c5)c(Cl)c4)c3c2)o1 | cell-free assay |  |  | 0.5 µM | remaining signal | 95.1% |
| CS(=O)(=O)Nc1cccc(-c2csc(NC(=O)CSc3nc4nccnc4c(=O)n3CCc3ccccc3)n2)c1 | enzyme activity | inhibitor |  | 10 µM | inhibition | 11% |
| O=C1NC(=O)c2cc(Nc3ccc(F)cc3)c(Nc3ccc(F)cc3)cc21 | cell-free assay |  |  | 0.5 µM | remaining signal | 88.1% |
| Cn1c2c(Cl)c(Cl)ccc2c2cn[nH]c(=O)c21 | thermal stability |  | DSF | 10 µM | ΔTm | 2 °C |
